Blank lines part the entries; values can stand above or below the compound they belong to. Activity calls are given as the source filed them. No cut-off for these calls is given here.
Legend:
Cytochrome P450 3A4 = Cytochrome P450 3A4 (Homo sapiens, UniProt P08684); assay: Inhibition of CYP3A4 (unknown origin) at 10 uM; type: ADME
[1] = Volume of distribution at steady state in Sprague-Dawley rat at 1 mg/kg, iv; type: ADME, organism-based; parameters: dose 1 mg/kg, route intravenous; settings: in vivo, read-out: Vdss
[2] = Clearance in Sprague-Dawley rat at 1 mg/kg, iv; type: ADME, organism-based; parameters: dose 1 mg/kg, route intravenous; settings: in vivo
Rattus norvegicus [3] = assay: Toxicity in Sprague-Dawley rat assessed as change in histopathological parameters at 30 mg/kg, po by 14-day multiple-dose toxicity study; type: organism-based; parameters: dose 30 mg/kg, route oral; settings: in vivo
Outline: (§1)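 Sprague−Dawley rats were dosed po once daily for 14 days. Clinical and histopathological findings were assessed, and plasma AUC was recorded for each dose.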

[4] = AUC in C57BL/6J mouse at 0.3 mg/kg, po; type: ADME, organism-based; parameters: dose 0.3 mg/kg, route oral; settings: plasma
[5] = Clearance in CD1 mouse at 0.5 mg/kg, iv; type: ADME, organism-based; parameters: dose 0.5 mg/kg, route intravenous; settings: in vivo
[6] = Half life in CD1 mouse at 0.5 mg/kg, iv; type: ADME, organism-based; parameters: dose 0.5 mg/kg, route intravenous; settings: in vivo
Cytochrome P450 2D6 = Cytochrome P450 2D6 (Homo sapiens, UniProt P10635); assay: Inhibition of CYP2D6 (unknown origin) at 10 uM; type: ADME
Cytochrome P450 2D6, sequence (P10635 whole entry): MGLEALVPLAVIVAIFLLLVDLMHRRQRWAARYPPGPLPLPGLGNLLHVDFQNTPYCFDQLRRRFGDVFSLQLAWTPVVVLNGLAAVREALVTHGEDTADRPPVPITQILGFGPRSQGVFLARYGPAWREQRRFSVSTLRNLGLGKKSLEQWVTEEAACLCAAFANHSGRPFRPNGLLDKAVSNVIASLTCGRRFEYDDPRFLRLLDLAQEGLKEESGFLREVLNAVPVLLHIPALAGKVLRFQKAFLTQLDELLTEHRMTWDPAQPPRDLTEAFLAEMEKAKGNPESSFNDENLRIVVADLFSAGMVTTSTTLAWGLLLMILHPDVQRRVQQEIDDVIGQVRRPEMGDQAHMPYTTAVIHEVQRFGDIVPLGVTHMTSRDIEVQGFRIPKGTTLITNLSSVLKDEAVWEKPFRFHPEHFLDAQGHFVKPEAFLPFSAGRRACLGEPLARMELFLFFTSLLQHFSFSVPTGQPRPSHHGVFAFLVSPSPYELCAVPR

[7] = target: T1, Sterol O-acyltransferase 2 (Homo sapiens) (UniProt O75908); assay: Inhibition of human full-length flag-tagged ACAT2 expressed in baculovirus infected insect cells using [14C]palmitoyl CoA as substrate up to 10 uM after 10 mins by scintillation counting
T1 sequence (whole entry): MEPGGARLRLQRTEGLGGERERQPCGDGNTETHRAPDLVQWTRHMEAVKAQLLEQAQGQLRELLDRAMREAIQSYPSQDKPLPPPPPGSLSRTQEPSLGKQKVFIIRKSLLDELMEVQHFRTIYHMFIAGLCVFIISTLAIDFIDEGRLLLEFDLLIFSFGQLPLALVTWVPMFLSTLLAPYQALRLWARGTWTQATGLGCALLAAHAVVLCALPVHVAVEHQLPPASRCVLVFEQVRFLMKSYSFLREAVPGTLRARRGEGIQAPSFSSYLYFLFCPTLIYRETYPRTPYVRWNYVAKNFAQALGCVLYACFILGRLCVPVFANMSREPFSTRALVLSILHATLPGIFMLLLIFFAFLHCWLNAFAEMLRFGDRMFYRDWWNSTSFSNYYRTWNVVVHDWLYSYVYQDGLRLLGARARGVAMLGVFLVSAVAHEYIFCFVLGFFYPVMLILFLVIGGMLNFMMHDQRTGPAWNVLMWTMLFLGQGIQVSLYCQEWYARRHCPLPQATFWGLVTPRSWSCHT

Rattus norvegicus [8] = assay: Reduction in plasma triglyceride level in Sprague-Dawley rat at 0.1 mg/kg, po treated 30 mins prior to olive oil administration measured 3 hrs post olive oil administration relative to vehicle-treated control; type: functional; parameters: scale not given: the % may be the effect or the level left
Outline: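 Animals received vehicle or compound by oral gavage, then olive oil (5 mL/kg) by oral gavage 30 min later. Plasma triglycerides were measured before dosing and 3 h after the oil. The read-out was the change in TG from pre-dose, compared with vehicle-treated animals.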

Cytochrome P450 2C9 = Cytochrome P450 2C9 (Homo sapiens, UniProt P11712); assay: Inhibition of CYP2C9 (unknown origin) at 10 uM; type: ADME
Cytochrome P450 2C9, sequence (P11712 whole entry): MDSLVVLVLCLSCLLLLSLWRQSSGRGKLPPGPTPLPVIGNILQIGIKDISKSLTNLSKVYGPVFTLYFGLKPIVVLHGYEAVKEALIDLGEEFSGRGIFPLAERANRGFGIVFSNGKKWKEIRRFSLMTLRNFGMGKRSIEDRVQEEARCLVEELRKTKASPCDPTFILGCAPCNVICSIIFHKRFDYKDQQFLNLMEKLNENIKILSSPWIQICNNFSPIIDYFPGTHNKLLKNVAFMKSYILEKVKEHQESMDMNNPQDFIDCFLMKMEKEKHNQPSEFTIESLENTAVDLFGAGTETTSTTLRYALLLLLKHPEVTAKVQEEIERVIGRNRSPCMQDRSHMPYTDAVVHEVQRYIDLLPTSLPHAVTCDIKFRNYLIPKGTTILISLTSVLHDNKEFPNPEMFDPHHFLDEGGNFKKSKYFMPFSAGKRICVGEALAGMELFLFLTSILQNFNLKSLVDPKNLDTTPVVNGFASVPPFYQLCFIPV

[9] = Volume of distribution at steady state in CD1 mouse at 0.5 mg/kg, iv; type: ADME, organism-based; parameters: dose 0.5 mg/kg, route intravenous; settings: in vivo, read-out: Vdss
[10] = AUC in CD1 mouse at 2 mg/kg, po; type: ADME, organism-based; parameters: dose 2 mg/kg, route oral; settings: plasma
[11] = AUC in Sprague-Dawley rat at 100 mg/kg, po; type: ADME, organism-based; parameters: dose 100 mg/kg, route oral; settings: plasma
Cytochrome P450 1A2 = target: T2, Cytochrome P450 1A2 (Homo sapiens, UniProt P05177); assay: Inhibition of CYP1A2 (unknown origin) at 10 uM; type: ADME
T2 sequence (P05177 whole entry): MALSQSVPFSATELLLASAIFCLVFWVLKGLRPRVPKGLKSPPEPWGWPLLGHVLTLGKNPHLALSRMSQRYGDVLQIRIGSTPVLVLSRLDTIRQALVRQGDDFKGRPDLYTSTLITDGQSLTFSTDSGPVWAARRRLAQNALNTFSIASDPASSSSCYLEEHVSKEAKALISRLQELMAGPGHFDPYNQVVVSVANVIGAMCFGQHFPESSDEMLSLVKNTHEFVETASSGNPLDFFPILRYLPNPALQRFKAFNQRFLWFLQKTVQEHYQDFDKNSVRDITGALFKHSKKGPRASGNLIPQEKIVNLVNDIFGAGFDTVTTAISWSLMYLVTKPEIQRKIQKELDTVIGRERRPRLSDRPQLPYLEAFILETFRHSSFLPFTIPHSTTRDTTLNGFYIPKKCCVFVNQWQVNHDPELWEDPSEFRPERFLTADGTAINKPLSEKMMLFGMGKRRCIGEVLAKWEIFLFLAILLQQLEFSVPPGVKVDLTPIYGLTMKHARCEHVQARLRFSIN

Rattus norvegicus [12] = assay: Toxicity in Sprague-Dawley rat assessed as change in clinical parameters at 30 mg/kg, po by 14-day multiple-dose toxicity study; type: organism-based; parameters: dose 30 mg/kg, route oral; settings: in vivo; outline: as §1
Cynomolgus monkey [13] = assay: Toxicity in cynomolgus monkey assessed as elevation of change in histopathological parameters at 10 to 30 mg/kg/day, po qd by 21-day multiple-dose toxicity study relative to control; type: organism-based, Macaca fascicularis; parameters: route oral; settings: in vivo
Outline: (§2)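 Cynomolgus monkeys were dosed po once daily at 10 and 30 mg/kg for 21 days. ALT and AST levels, QTc intervals, and clinical and histopathological findings were assessed, and plasma AUC was recorded for each dose.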

[14] = Oral Bioavailability in CD1 mouse at 0.3 mg/kg; type: ADME, organism-based; settings: in vivo
[15] = target: T3, Diacylglycerol O-acyltransferase 2 (Homo sapiens, UniProt Q96PD7); assay: Inhibition of human liver flag-tagged DGAT2 expressed in baculovirus infected insect cells after 2 hrs by SPA
T3 sequence (Q96PD7 whole entry): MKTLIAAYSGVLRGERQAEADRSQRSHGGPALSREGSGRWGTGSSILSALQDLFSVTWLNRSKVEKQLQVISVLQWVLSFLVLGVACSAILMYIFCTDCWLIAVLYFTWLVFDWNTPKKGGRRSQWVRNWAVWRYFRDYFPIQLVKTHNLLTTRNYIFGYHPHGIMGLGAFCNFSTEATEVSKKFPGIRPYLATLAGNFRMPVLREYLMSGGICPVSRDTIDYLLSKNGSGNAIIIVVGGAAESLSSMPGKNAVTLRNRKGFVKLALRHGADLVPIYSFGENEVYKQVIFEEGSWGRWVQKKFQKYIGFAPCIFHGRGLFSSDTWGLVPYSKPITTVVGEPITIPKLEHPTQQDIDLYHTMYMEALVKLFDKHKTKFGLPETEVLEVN

Rattus norvegicus [16] = assay: Toxicity in Sprague-Dawley rat assessed as change in clinical parameters at 10 mg/kg, po qd by 14-day multiple-dose toxicity study; type: organism-based; parameters: dose 10 mg/kg, route oral; settings: in vivo; outline: as §1
[17] = Half life in beagle dog at 0.2 mg/kg, iv; type: ADME, organism-based, Canis lupus familiaris; parameters: dose 0.2 mg/kg, route intravenous; settings: in vivo
Cynomolgus monkey [18] = assay: Toxicity in cynomolgus monkey assessed as elevation of AST level at 10 to 30 mg/kg/day, po qd by 21-day multiple-dose toxicity study relative to control; type: organism-based, Macaca fascicularis; parameters: route oral; settings: in vivo; outline: as §2
[19] = Oral bioavailability in beagle dog at 2 mg/kg; type: ADME, organism-based, Canis lupus familiaris; settings: in vivo
[20] = AUC in beagle dog at 2 mg/kg, po; type: ADME, organism-based, Canis lupus familiaris; parameters: dose 2 mg/kg, route oral; settings: plasma
[21] = target: Voltage-gated inwardly rectifying potassium channel KCNH2 (Homo sapiens, UniProt Q12809); assay: Inhibition of human ERG up to 5 uM by patch clamp assay
Voltage-gated inwardly rectifying potassium channel KCNH2, sequence (Q12809 whole entry): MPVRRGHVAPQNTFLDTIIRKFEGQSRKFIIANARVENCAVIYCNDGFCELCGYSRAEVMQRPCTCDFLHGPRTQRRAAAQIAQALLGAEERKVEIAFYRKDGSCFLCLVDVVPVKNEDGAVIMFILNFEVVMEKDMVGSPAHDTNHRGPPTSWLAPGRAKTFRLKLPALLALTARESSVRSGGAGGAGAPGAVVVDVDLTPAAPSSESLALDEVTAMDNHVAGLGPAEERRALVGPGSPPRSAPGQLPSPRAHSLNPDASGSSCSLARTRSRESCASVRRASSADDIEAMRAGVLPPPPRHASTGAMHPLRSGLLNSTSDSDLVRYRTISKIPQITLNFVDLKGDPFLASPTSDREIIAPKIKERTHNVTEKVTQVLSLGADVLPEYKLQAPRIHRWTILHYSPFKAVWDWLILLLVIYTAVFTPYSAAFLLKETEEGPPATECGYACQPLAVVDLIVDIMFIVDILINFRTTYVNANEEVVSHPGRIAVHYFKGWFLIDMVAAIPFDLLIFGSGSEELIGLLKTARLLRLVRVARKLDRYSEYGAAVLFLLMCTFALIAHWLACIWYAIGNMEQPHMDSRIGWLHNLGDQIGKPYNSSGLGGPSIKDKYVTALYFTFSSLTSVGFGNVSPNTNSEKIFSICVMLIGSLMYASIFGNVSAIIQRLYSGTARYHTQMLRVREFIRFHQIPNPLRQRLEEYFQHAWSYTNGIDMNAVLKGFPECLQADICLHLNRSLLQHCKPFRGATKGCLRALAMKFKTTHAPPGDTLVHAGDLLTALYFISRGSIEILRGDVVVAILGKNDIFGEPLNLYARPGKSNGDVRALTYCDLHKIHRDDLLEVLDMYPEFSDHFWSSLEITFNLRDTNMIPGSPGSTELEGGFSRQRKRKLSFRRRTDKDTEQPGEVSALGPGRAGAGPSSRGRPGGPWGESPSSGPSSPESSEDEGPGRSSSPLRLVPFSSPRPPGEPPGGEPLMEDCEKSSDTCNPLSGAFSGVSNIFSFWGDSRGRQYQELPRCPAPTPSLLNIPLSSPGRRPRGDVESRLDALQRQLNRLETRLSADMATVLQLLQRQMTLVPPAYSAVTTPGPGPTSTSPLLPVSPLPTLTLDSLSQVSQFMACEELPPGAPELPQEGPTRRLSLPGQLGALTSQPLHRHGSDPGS

Cytochrome P450 3A4, sequence (P08684 whole entry): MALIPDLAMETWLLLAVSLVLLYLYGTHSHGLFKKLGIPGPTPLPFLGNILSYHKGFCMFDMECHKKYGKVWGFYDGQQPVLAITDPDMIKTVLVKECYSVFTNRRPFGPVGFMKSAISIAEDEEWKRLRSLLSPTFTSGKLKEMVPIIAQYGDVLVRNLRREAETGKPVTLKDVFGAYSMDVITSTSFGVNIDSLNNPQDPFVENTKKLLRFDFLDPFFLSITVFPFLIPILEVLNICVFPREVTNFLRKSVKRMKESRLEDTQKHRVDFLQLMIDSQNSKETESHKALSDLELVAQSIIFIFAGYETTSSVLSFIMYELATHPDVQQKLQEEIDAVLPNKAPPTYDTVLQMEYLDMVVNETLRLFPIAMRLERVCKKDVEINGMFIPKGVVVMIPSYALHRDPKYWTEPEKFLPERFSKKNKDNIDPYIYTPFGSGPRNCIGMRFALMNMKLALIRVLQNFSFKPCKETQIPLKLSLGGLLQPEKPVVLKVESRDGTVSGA

inhibition (INH) (Cytochrome P450 3A4): Not Active | Vd [1]: 1.65 L/kg | clearance [2]: 9.17 mL/min/kg | AUC [4]: 2.6 µM·h | clearance [5]: 1.83 mL/min/kg | half-life [6]: 4.7 h | inhibition (INH) (Cytochrome P450 2D6): Not Active | inhibition [7]: inactive | inhibition (INH) (Cytochrome P450 2C9): Not Active | Vd [9]: 0.79 L/kg | AUC [10]: 6690 ng·h/mL | AUC [11]: 3750 µM·h | inhibition (INH) (Cytochrome P450 1A2): Not Active
SMILES: CC1(C)Oc2ncnc(N)c2N=C1c1ccc([C@H]2CC[C@H](CC(=O)O)CC2)cc1
Activity (Rattus norvegicus [3]): Non-toxic | Activity (Rattus norvegicus [8]): 68% | Activity (Rattus norvegicus [12]): Non-toxic

inhibition (INH) (Cytochrome P450 3A4): Not Active | bioavailability [14]: 77% | IC50 [15]: > 10 µM | AUC [4]: 0.65 µM·h | clearance [5]: 7.5 mL/min/kg | half-life [6]: 4.4 h | half-life [17]: 1.1 h | inhibition (INH) (Cytochrome P450 2D6): Not Active | inhibition (INH) (Cytochrome P450 2C9): Not Active | Vd [9]: 2.8 L/kg | bioavailability [19]: 22% | AUC [20]: 3180 ng·h/mL | inhibition (INH) (Cytochrome P450 1A2): Not Active
SMILES: CC1(C)Oc2nc(C(F)(F)F)nc(N)c2N=C1c1ccc2c(c1)CC[C@]21CC[C@@H](CC(=O)O)CC1
Activity (Cynomolgus monkey [13]): Non-toxic | Activity (Rattus norvegicus [16]): Non-toxic | Activity (Cynomolgus monkey [18]): Non-toxic | inhibition (INH) [21]: Not Active
